Activity calls are given as the source filed them. No cut-off for these calls is given here.
What was measured:
[1] = biological target: T1, Progesterone receptor (Homo sapiens) (UniProt P06401); experiment: Agonist activity at human progesterone receptor in human T47D cells assessed as alkaline phosphatase activity relative to progesterone; assay type: functional, cell-based
T1 sequence (whole entry): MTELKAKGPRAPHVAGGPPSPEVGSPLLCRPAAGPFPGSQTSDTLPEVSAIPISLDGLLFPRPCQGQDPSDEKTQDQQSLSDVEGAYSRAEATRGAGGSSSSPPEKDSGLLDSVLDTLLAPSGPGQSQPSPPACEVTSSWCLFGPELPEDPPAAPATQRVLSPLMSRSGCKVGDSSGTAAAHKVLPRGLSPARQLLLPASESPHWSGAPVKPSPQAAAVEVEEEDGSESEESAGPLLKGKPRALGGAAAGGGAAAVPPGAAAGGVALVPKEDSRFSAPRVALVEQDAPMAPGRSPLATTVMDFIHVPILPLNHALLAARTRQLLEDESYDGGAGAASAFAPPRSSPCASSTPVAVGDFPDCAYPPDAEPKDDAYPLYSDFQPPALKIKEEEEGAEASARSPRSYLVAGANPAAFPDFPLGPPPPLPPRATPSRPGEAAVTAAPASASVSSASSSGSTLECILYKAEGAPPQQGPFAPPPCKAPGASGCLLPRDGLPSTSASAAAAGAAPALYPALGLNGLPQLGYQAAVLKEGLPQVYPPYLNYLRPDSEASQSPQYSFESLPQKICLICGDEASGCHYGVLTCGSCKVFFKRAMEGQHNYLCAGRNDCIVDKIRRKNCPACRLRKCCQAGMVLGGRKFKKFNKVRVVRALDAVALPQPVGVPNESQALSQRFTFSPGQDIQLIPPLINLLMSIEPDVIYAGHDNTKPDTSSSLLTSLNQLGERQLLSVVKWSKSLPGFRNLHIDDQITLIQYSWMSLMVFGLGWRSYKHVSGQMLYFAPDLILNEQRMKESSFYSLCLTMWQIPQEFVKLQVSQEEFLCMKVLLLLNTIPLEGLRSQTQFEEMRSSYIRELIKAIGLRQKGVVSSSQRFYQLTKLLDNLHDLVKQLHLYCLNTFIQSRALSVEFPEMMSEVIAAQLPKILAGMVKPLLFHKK

[2] = biological target: T2, Glucocorticoid receptor (Homo sapiens) (UniProt P04150); experiment: Agonist activity at human glucocorticoid receptor relative to Dexamethasone; assay type: functional
T2 sequence (whole entry): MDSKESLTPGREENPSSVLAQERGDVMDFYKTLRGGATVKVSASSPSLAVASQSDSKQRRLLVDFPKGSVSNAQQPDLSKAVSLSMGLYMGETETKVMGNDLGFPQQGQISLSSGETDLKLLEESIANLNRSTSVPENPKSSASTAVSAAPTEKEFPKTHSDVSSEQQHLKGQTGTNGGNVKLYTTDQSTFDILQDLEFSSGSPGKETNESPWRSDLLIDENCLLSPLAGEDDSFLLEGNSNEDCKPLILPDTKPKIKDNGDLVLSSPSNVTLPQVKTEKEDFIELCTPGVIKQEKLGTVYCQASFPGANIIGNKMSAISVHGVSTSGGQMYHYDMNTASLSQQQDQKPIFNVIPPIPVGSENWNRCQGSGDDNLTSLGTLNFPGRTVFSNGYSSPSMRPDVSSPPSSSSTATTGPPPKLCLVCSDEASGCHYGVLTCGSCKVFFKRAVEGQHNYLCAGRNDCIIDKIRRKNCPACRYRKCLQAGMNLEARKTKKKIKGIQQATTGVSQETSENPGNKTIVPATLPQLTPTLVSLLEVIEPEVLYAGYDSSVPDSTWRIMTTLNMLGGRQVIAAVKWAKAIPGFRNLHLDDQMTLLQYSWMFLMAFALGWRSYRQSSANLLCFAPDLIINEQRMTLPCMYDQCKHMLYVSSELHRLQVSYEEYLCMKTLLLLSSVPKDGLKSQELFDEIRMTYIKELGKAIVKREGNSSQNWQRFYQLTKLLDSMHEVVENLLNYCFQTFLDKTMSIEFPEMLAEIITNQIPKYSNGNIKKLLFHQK

[3] = biological target: T3, Estrogen receptor (Homo sapiens) (UniProt P03372); experiment: Agonist activity at human estrogen receptor alpha relative to 17-beta-estradiol; assay type: functional
T3 sequence (whole entry): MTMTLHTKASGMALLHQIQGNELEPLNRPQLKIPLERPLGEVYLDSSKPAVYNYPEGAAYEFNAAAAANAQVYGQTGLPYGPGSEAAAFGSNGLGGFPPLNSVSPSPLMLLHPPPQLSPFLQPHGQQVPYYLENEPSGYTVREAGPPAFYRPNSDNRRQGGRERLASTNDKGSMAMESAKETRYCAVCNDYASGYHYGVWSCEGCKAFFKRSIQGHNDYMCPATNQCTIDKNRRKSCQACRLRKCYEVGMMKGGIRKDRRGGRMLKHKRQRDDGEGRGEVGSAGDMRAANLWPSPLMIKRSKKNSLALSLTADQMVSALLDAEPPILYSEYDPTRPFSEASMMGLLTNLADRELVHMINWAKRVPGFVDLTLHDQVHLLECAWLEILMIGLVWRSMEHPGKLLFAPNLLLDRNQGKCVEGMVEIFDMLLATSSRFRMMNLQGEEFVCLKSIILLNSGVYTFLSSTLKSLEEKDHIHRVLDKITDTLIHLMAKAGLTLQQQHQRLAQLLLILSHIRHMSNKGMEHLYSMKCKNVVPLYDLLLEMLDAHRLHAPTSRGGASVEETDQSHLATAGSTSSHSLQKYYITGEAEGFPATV

Rattus norvegicus [4] = experiment: Inhibition of ovulation in rat assessed as reduction in number of ova at 0.25 to 2.0 mg/kg, po for 5 days; assay type: functional, organism-based
Outline: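 Female rats (n = 6 per group) received vehicle or progestin for 5 days at 0.25, 1.0 or 2.0 mg/kg. The number of ova per rat and the number of rats ovulating were then determined.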

Rattus norvegicus [5] = species on record: Rattus norvegicus; experiment: Progestational activity in estrone-treated ovariectomized rat assessed as reduction of breast alveolar bud proliferation; assay type: functional, organism-based
Outline: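 Ovariectomized rats were treated with estrone, alone or combined with test progestin, and compared with vehicle and estrone-only groups. Endpoints were uterine epithelial cell height, vaginal epithelial thickness and mammary alveolar bud proliferation.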

Efficacy [1]: 55%
Efficacy [2]: 6%
Efficacy [3]: 5%
Structure (SMILES): CC1=C[C@@H]([C@@H]2Oc3c(F)cc(F)cc3-c3ccc4c(c32)C(C)=CC(C)(C)N4)CCC1 (stereo in doubt; (-)-5c)
Activity (Rattus norvegicus [4]): Active
Activity (Rattus norvegicus [5]): Active
